Experiments:
Rattus norvegicus [1] = species on record: Rattus norvegicus; assay: To inhibit high affinity uptake of [3H]dopamine (DA) into nerve endings (synaptosomes) prepared from various regions of the rat brain.; type: functional
Procedure, shortened: (§1)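 Radiolabelled monoamine uptake inhibition. Six drug concentrations, each in triplicate, chosen from preliminary screens to bracket the approximate IC50.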

[2] = target: T1, Sodium-dependent dopamine transporter (Rattus norvegicus, UniProt P23977); assay: Inhibition of [3H]mazindol binding to dopamine transporter of rat striatal membranes.; type: cell membranes, Membrane
Rattus norvegicus [3] = species on record: Rattus norvegicus; assay: To inhibit high affinity uptake of [3H]NE into nerve endings (synaptosomes) prepared from various regions of the rat brain.; type: functional; procedure, shortened: as §1
[4] = target: T1, Sodium-dependent dopamine transporter; assay: Inhibition of high affinity uptake of [3H]dopamine into nerve endings (synaptosomes) prepared from various regions of the rat brain.; type: subcellular; procedure, shortened: as §1
Rattus norvegicus [5] = species on record: Rattus norvegicus; assay: To inhibit high affinity uptake of [3H]5-HT into nerve endings (synaptosomes) prepared from various regions of the rat brain.; type: functional; procedure, shortened: as §1

T1 sequence (P23977 whole entry): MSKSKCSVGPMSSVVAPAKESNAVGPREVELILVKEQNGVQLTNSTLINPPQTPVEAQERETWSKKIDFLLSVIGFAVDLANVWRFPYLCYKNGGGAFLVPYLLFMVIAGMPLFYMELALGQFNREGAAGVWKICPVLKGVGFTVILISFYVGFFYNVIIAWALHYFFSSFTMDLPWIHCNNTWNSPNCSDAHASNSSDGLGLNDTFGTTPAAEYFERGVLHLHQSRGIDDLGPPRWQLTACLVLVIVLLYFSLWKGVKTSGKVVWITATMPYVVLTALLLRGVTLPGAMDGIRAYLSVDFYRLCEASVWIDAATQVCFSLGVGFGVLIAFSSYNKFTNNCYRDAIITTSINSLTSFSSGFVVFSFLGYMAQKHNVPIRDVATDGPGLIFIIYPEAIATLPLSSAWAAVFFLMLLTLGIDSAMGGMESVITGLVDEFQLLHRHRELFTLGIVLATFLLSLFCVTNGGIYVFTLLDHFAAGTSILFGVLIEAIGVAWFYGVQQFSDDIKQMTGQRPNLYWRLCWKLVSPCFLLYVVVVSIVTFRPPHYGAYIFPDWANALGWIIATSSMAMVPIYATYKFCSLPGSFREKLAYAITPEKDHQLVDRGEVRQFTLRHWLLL

Row | Structure (SMILES) | Ki (Rattus norvegicus [1]) | Ki [2] | Ki (Rattus norvegicus [3]) | Ki [4] | Ki (Rattus norvegicus [5])
1 | Cc1ccc(C2C[C@H]3CC4OC(=O)C2C4N3C)cc1 (stereo partly drawn) | 25000 nM | – | – | – | –
2 | CCCC1C2CC[C@H](C[C@@H]1c1ccc(C)cc1)N2C (stereo partly drawn) | – | 21 nM | 6.3 nM | 51.8 nM | 80.2 nM
3 | COC(=O)[C@@H]1C2CC[C@H](C[C@@H]1c1ccccc1)N2C | – | 89.4 nM | 37.2 nM | – | 173 nM
4 | COC(=O)[C@H]1C2C(O)C[C@H](C[C@@H]1c1ccc(C)cc1)N2C (stereo partly drawn) | – | 2900 nM | 1000 nM | 5600 nM | 3000 nM
5 | COC(=O)[C@@H]1C2C[C@H](O)[C@H](C[C@@H]1c1ccc(C)cc1)N2C | – | – | 154 nM | – | 6700 nM
6 | COC(=O)[C@H]1C2[C@H](O)C[C@H](C[C@H]1c1ccc(C)cc1)N2C | – | 135 nM | 60.9 nM | – | –
7 | COC(=O)[C@@H]1C2C(O)C[C@H](C[C@@H]1c1ccc(C)cc1)N2C (stereo partly drawn) | – | 25.2 nM | 44.7 nM | 39.2 nM | 581 nM
8 | COC(=O)[C@H]1C2[C@@H](O)C[C@H](C[C@H]1c1ccc(C)cc1)N2C (stereo in doubt; 14b) | – | 1400 nM | 300 nM | 2900 nM | > 100000 nM
9 | COC(=O)[C@H]1C2[C@@H](O)C[C@H](C[C@H]1c1ccc(C)cc1)N2C (stereo in doubt; 19b) | – | 540 nM | – | 676 nM | –
10 | COC(=O)[C@H]1[C@@H](OC(=O)c2ccccc2)C[C@@H]2CC[C@H]1N2C [COCAINE] | – | – | 108 nM | – | 155 nM

Source: ChEMBL document CHEMBL1133630, “Chemical synthesis and pharmacology of 6- and 7-hydroxylated 2-carbomethoxy-3-(p-tolyl)tropanes: antagonism of cocaine's locomotor stimulant effects” (J Med Chem, 2000)
